Measured values reported in ChEMBL document CHEMBL3797157, “Antifungal Quinoline Alkaloids from Waltheria indica” (J Nat Prod, 2016).
Converted amounts (≈) assume the structure as drawn. The source made the active and inactive calls. No cut-off for these calls is given here.

Tests used:
Pichia kudriavzevii = assay: Antimicrobial activity against Candida krusei ATCC 6258 after 24 hrs by two fold serial dilution method; assay type: functional; details: ATCC 6258, 24 h
Outline: (§1)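 Broth microdilution per EUCAST. Yeasts diluted to 2 × 10^5 cells/mL in YNB with 2% glucose, pH 4.6. Compound stocks 10 mg/mL in DMSO, twofold serial dilutions, 1% DMSO final. Drug-free and sterility controls included. Incubated 24 h at 34 °C. MIC is the lowest concentration giving OD450 ≤50% of the compound-free culture. For S. cerevisiae, YNB was supplemented with Complete Supplement Mixture.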

Escherichia coli = assay: Antimicrobial activity against Escherichia coli; assay type: functional
Candida albicans [1] = assay: Antimicrobial activity against Candida albicans CAF2-1 after 24 hrs by two fold serial dilution method; assay type: functional; details: CAF2-1, 24 h; outline: as §1
HeLa = assay: Cytotoxicity against human HeLa cells after 48 hrs by SRB assay; assay type: cell-based
Outline: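 Sulforhodamine B assay in HeLa cells (DMEM + 10% FBS, 37 °C, 5% CO2), seeded at 10^4 cells/well. After 24 h, cells were PBS-washed and exposed to twofold dilutions from 100 μg/mL for 48 h. A day-1 plate was fixed as baseline. OD492 growth = (treated d3 − d1)/(DMSO d3 − d1) × 100. IC50 was obtained by dose–response curve fitting.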

Nakaseomyces glabratus = assay: Antimicrobial activity against Candida glabrata after 24 hrs by two fold serial dilution method; assay type: functional; outline: as §1
Candida tropicalis = assay: Antimicrobial activity against Candida tropicalis ATCC 75 after 24 hrs by two fold serial dilution method; assay type: functional; details: ATCC 75, 24 h; outline: as §1
Staphylococcus aureus = assay: Antimicrobial activity against Staphylococcus aureus; assay type: functional
Saccharomyces cerevisiae = assay: Antimicrobial activity against Saccharomyces cerevisiae BY4741 after 24 hrs by two fold serial dilution method; assay type: functional; details: BY4741, 24 h; outline: as §1
[2] = Selectivity index, ratio of IC50 for human HeLa cells to MIC for Candida albicans CAF2-1
Outline: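 SI = HeLa IC50 (SRB assay, 48 h) divided by the C. albicans CAF2-1 MIC (YNB pH 4.6, 24 h, 34 °C broth microdilution).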

Candida albicans [3] = assay: Antibiofilm activity against Candida albicans CAF2-1 assessed as reduction in metabolic activity after 48 hrs by XTT assay; assay type: functional; details: CAF2-1, 48 h
Pseudomonas aeruginosa = assay: Antimicrobial activity against Pseudomonas aeruginosa; assay type: functional
Candida parapsilosis = assay: Antimicrobial activity against Candida parapsilosis ATCC 22019 after 24 hrs by two fold serial dilution method; assay type: functional; details: Lodderomyces parapsilosis, ATCC 22019, 24 h; outline: as §1
Candida albicans [4] = assay: Antimicrobial activity against Candida albicans CAF2-1 assessed as punctual disruption of nuclear membrane at 2 ug/ml after 4 hrs by uranyl acetate/lead citrate staining based transmission electron microscopy; assay type: functional, organism-based
Outline: (§2)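 CAF2-1 grown in YNB pH 4.6 at 37 °C for 2 h. Compound (1 mg/mL DMSO stock) then added at 1 or 2 μg/mL. DMSO-treated and untreated controls. Samples taken at 4 and 18 h and pelleted. Prefixed in 3% glutaraldehyde–2% paraformaldehyde in 0.07 M phosphate pH 7, postfixed in 1% OsO4, ethanol-dehydrated and embedded in LR White. 0.08 μm sections stained with uranyl acetate/lead citrate and viewed by TEM.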

Candida albicans [5] = assay: Antimicrobial activity against Candida albicans CAF2-1 assessed as breakage zones of plasmic membrane at 2 ug/ml after 18 hrs by uranyl acetate/lead citrate staining based transmission electron microscopy; assay type: functional, organism-based; outline: as §2
Candida albicans [6] = assay: Antimicrobial activity against Candida albicans CAF2-1 assessed as breakage zones of plasmic membrane at 1 ug/ml after 18 hrs by uranyl acetate/lead citrate staining based transmission electron microscopy; assay type: functional, organism-based; outline: as §2
Candida albicans [7] = assay: Antimicrobial activity against Candida albicans CAF2-1 assessed as cytoplasmic content disorganization at 1 ug/ml after 18 hrs by uranyl acetate/lead citrate staining based transmission electron microscopy; assay type: functional, organism-based; outline: as §2
Candida albicans [8] = assay: Antimicrobial activity against Candida albicans CAF2-1 assessed as punctual disruption of nuclear membrane at 1 ug/ml after 4 hrs by uranyl acetate/lead citrate staining based transmission electron microscopy; assay type: functional, organism-based; outline: as §2
Candida albicans [9] = assay: Antimicrobial activity against Candida albicans CAF2-1 assessed as cytoplasmic content disorganization at 2 ug/ml after 18 hrs by uranyl acetate/lead citrate staining based transmission electron microscopy; assay type: functional, organism-based; outline: as §2
Candida albicans [10] = assay: Antimicrobial activity against Candida albicans CAF2-1 assessed as accumulation of dark corpuscles in nucleus at 2 ug/ml after 4 hrs by uranyl acetate/lead citrate staining based transmission electron microscopy; assay type: functional, organism-based; outline: as §2
Candida albicans [11] = assay: Antimicrobial activity against Candida albicans CAF2-1 assessed as accumulation of dark corpuscles in nucleus at 1 ug/ml after 4 hrs by uranyl acetate/lead citrate staining based transmission electron microscopy; assay type: functional, organism-based; outline: as §2

Row | SMILES | MIC (Pichia kudriavzevii) | MIC (Escherichia coli) | MIC (Candida albicans [1]) | IC50 (HeLa) | MIC (Nakaseomyces glabratus) | MIC (Candida tropicalis) | MIC (Staphylococcus aureus) | MIC (Saccharomyces cerevisiae) | Selectivity Index [2] | MIC (Candida albicans [3]) | MIC (Pseudomonas aeruginosa) | MIC (Candida parapsilosis) | Activity (Candida albicans [4]) | Activity (Candida albicans [5]) | Activity (Candida albicans [6]) | Activity (Candida albicans [7]) | Activity (Candida albicans [8]) | Activity (Candida albicans [9]) | Activity (Candida albicans [10]) | Activity (Candida albicans [11])
1 | CCCCCCCC[C@H]1CCC(=O)c2[nH]c(C)c(OC)c(=O)c21 | 16 µg/mL (≈ 50.1 µM) | > 32 µg/mL | 32 µg/mL (≈ 100 µM) | 23.4 µg/mL (≈ 73.3 µM) | > 32 µg/mL | > 32 µg/mL | > 32 µg/mL | > 32 µg/mL | 0.7 | 16 µg/mL (≈ 50.1 µM) | > 32 µg/mL | 4 µg/mL (≈ 12.5 µM) |  |  |  |  |  |  |  | 
2 | CCCCCCCC[C@@H]1CCCc2[nH]c(C)c(OC)c(=O)c21 | 32 µg/mL (≈ 105 µM) | > 32 µg/mL | 16 µg/mL (≈ 52.4 µM) | 24.7 µg/mL (≈ 80.9 µM) | > 32 µg/mL | > 32 µg/mL | > 32 µg/mL | > 32 µg/mL | 1.5 | 32 µg/mL (≈ 105 µM) | > 32 µg/mL | 32 µg/mL (≈ 105 µM) |  |  |  |  |  |  |  | 
3 | CCCCCCCC[C@H]1CC[C@@H](O)c2[nH]c(C)c(OC)c(=O)c21 | 32 µg/mL (≈ 99.5 µM) |  | 32 µg/mL (≈ 99.5 µM) | 50 µg/mL (≈ 156 µM) | > 32 µg/mL | > 32 µg/mL |  | > 32 µg/mL | 1.6 | 16 µg/mL (≈ 49.8 µM) |  | > 32 µg/mL |  |  |  |  |  |  |  | 
4 | OC(Cn1cncn1)(Cn1cncn1)c1ccc(F)cc1F [FLUCONAZOLE] | 32 µg/mL (≈ 104 µM) |  | 0.5 µg/mL (≈ 1.63 µM) | > 100 µg/mL | > 128 µg/mL | 4 µg/mL (≈ 13.1 µM) |  | 16 µg/mL (≈ 52.2 µM) | >200 | > 256 µg/mL |  | 4 µg/mL (≈ 13.1 µM) |  |  |  |  |  |  |  | 
5 | CCCCCCCC[C@H]1CC[C@@H](OC)c2[nH]c(C)c(OC)c(=O)c21 | > 32 µg/mL | > 32 µg/mL | 4 µg/mL (≈ 11.9 µM) | 20 µg/mL (≈ 59.6 µM) | > 32 µg/mL | > 32 µg/mL | > 32 µg/mL | > 32 µg/mL | 5 | 8 µg/mL (≈ 23.8 µM) | > 32 µg/mL | > 32 µg/mL | Active | Active | Active | Active | Active | Active | Active | Active
6 | CCCCCCCC[C@@H]1CCCc2c1c(=O)c(OC)c(CO)n2OC | > 32 µg/mL | > 32 µg/mL | 32 µg/mL (≈ 91 µM) | 26.6 µg/mL (≈ 75.7 µM) | > 32 µg/mL | > 32 µg/mL | > 32 µg/mL | > 32 µg/mL | 0.8 | 16 µg/mL (≈ 45.5 µM) | > 32 µg/mL | > 32 µg/mL |  |  |  |  |  |  |  | 
7 | COc1c(C)n(OC)c2c(c1=O)[C@@H](CCCCCc1ccccc1)CCC2 | 32 µg/mL (≈ 86.6 µM) | > 32 µg/mL | 32 µg/mL (≈ 86.6 µM) | 9.5 µg/mL (≈ 25.7 µM) | 32 µg/mL (≈ 86.6 µM) | 32 µg/mL (≈ 86.6 µM) | > 32 µg/mL | 16 µg/mL (≈ 43.3 µM) | 0.3 | 32 µg/mL (≈ 86.6 µM) | > 32 µg/mL | 2 µg/mL (≈ 5.41 µM) | Active | Active | Active | Active | Active | Active | Active | Active
8 | CCCCCCCC[C@H]1CCCc2c1c(=O)c(OC)c(C)n2OC | 16 µg/mL (≈ 47.7 µM) | > 32 µg/mL | 16 µg/mL (≈ 47.7 µM) | 16.1 µg/mL (≈ 48 µM) | 32 µg/mL (≈ 95.4 µM) | 32 µg/mL (≈ 95.4 µM) | > 32 µg/mL | 16 µg/mL (≈ 47.7 µM) | 1 | 16 µg/mL (≈ 47.7 µM) | > 32 µg/mL | 2 µg/mL (≈ 5.96 µM) |  |  |  |  |  |  |  | 
9 | CC[C@H](C)C[C@H](C)CCCCCCCCC(=O)N[C@H]1C[C@@H](O)[C@@H](NCCN)NC(=O)[C@@H]2[C@@H](O)CCN2C(=O)[C@H]([C@H](O)CCN)NC(=O)[C@H]([C@H](O)[C@@H](O)c2ccc(O)cc2)NC(=O)[C@@H]2C[C@@H](O)CN2C(=O)[C@H]([C@@H](C)O)NC1=O [CASPOFUNGIN] | 0.1 µg/mL (≈ 0.0915 µM) |  | 0.3 µg/mL (≈ 0.274 µM) | > 100 µg/mL | 0.1 µg/mL (≈ 0.0915 µM) | 0.5 µg/mL (≈ 0.457 µM) |  | 0.3 µg/mL (≈ 0.274 µM) | >400 | 0.1 µg/mL (≈ 0.0915 µM) |  | 1 µg/mL (≈ 0.915 µM) |  |  |  |  |  |  |  | 
10 | CCCCCCCCc1ccc(OC)c2[nH]c(C)c(OC)c(=O)c12 | > 32 µg/mL | > 32 µg/mL | 8 µg/mL (≈ 24.1 µM) | 14.4 µg/mL (≈ 43.4 µM) | > 32 µg/mL | > 32 µg/mL | > 32 µg/mL | > 32 µg/mL | 1.8 | 16 µg/mL (≈ 48.3 µM) | > 32 µg/mL | > 32 µg/mL |  |  |  |  |  |  |  | 
11 | CCCCCCCC[C@@H]1CCCc2[nH]c(CO)c(OC)c(=O)c21 | 32 µg/mL (≈ 99.5 µM) |  | 32 µg/mL (≈ 99.5 µM) | 24.4 µg/mL (≈ 75.9 µM) | > 32 µg/mL | > 32 µg/mL |  | > 32 µg/mL | 0.8 | 16 µg/mL (≈ 49.8 µM) |  | > 32 µg/mL |  |  |  |  |  |  |  | 
12 | COc1c(C)[nH]c2c(c1=O)[C@@H](CCCCCc1ccccc1)CC[C@H]2OC | > 32 µg/mL | > 32 µg/mL | 32 µg/mL (≈ 86.6 µM) | 11.9 µg/mL (≈ 32.2 µM) | > 32 µg/mL | > 32 µg/mL | > 32 µg/mL | > 32 µg/mL | 0.4 | 32 µg/mL (≈ 86.6 µM) | > 32 µg/mL | > 32 µg/mL |  |  |  |  |  |  |  | 
